Reference: ChEMBL document CHEMBL4390654, “Microwave-assisted solid-phase synthesis of antisense acpP peptide nucleic acid-peptide conjugates active against colistin- and tigecycline-resistant E. coli and K. pneumoniae” (Eur J Med Chem, 2019)

Legend:
Format in all cases: functional
Escherichia coli [1] = assay: Antibacterial activity against multi-drug resistant Escherichia coli NMI 3898/15 assessed as reduction in microbial growth incubated for 20 hrs; conditions: NMI 3898/15, 20 h
Outline: (§1)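 Broth microdilution MIC (modified Hancock protocol) in non-binding polystyrene plates. Inoculum ~2 × 10^5 CFU/mL in Mueller-Hinton broth with Mg²⁺ and Ca²⁺ at 4 mg/L each. Compounds dissolved in water, diluted in 0.01% acetic acid/0.2% BSA (final), added as 10× stocks. Covered plates incubated 20 h at 35 °C (± 2 °C) with 220 rpm circular shaking before MIC read.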

Escherichia coli [2] = assay: Antibacterial activity against multi-drug resistant Escherichia coli NMI 3548/14 assessed as reduction in microbial growth incubated for 20 hrs; outline: as §1
Klebsiella pneumoniae [3] = assay: Antibacterial activity against multi-drug resistant Klebsiella pneumoniae NMI 2697/14 assessed as reduction in microbial growth incubated for 20 hrs; outline: as §1
Klebsiella pneumoniae [4] = assay: Antibacterial activity against multi-drug resistant Klebsiella pneumoniae NMI 3081/09 assessed as reduction in microbial growth incubated for 20 hrs; outline: as §1

| Compound | MIC (Escherichia coli [1]) | MIC (Escherichia coli [2]; NMI 3548/14, 20 h) | MIC (Klebsiella pneumoniae [3]; NMI 2697/14, 20 h) | MIC (Klebsiella pneumoniae [4]; NMI 3081/09, 20 h) | MIC (Escherichia coli [2]) | MIC (Klebsiella pneumoniae [3]) | MIC (Klebsiella pneumoniae [4]) |
| --- | --- | --- | --- | --- | --- | --- | --- |
| NCC[C@H](O)C(=O)N[C@@H]1C[C@H](N)[C@@H](O[C@H]2O[C@H](CN)[C@@H](O)[C@H](O)[C@H]2O)[C@H](O)[C@H]1O[C@H]1O[C@H](CO)[C@@H](O)[C@H](N)[C@H]1O [AMIKACIN] | 2 µg/mL | 8 µg/mL | 32 µg/mL | 16 µg/mL | – | – | – |
| CO/N=C(\C(=O)N[C@@H]1C(=O)N2C(C(=O)[O-])=C(C[N+]3(C)CCCC3)CS[C@H]12)c1csc(N)n1 | – | 2 µg/mL | 16 µg/mL | > 256 µg/mL | – | – | – |
| CCN1CCN(C(=O)N[C@@H](C(=O)N[C@@H]2C(=O)N3[C@@H]2SC(C)(C)[C@@H]3C(=O)O)c2ccccc2)C(=O)C1=O [PIPERACILLIN] | > 256 µg/mL | 8 µg/mL | > 256 µg/mL | > 256 µg/mL | – | – | – |
| GENTAMICIN | – | – | – | – | 2 µg/mL | > 64 µg/mL | 2 µg/mL |
| CO/N=C(\C(=O)N[C@@H]1C(=O)N2C(C(=O)O)=C(COC(C)=O)CS[C@H]12)c1csc(N)n1 [CEFOTAXIME] | 16 µg/mL | 16 µg/mL | > 32 µg/mL | > 32 µg/mL | – | – | – |
| CC(C)(O/N=C(\C(=O)N[C@@H]1C(=O)N2C(C(=O)[O-])=C(C[n+]3ccccc3)CS[C@H]12)c1csc(N)n1)C(=O)O [CEFTAZIDIME] | 64 µg/mL | 2 µg/mL | > 32 µg/mL | 64 µg/mL | – | – | – |
| C[C@@H](O)[C@H]1C(=O)N2C(C(=O)O)=C(SCCNC=N)C[C@H]12 [IMIPENEM ANHYDROUS] | 0.5 µg/mL | 2 µg/mL | 4 µg/mL | 32 µg/mL | – | – | – |
| C[C@@H](O)[C@H]1C(=O)N2C(C(=O)O)=C(S[C@@H]3CN[C@H](C(=O)N(C)C)C3)[C@H](C)[C@H]12 [MEROPENEM] | 0.125 µg/mL | 0.5 µg/mL | 1 µg/mL | > 32 µg/mL | – | – | – |
